Counter-ions that a name gives are not always drawn.
Tests used:
Format in all cases: functional
Settings in all cases: Homo sapiens
PMNL [1] = test: Inhibition of Superoxide radical scavenging activity in 40% EtOH at 0.1 mM in PMA-stimulated PMN
Procedure, shortened: (§1)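 Human PMNs were isolated by Percoll gradient (density 1.080 g/mL) from fresh venous blood of a single volunteer and suspended in PAG-CM buffer (PIPES pH 7.4, HSA, glucose, 1 mM CaCl2/MgCl2). 1 × 10⁶ cells were preincubated 5 min with compound in water or 40% EtOH, then stimulated with PMA (1 ng/mL). Superoxide was spin-trapped with DEPMPO (10 mM) and read by X-band EPR. Results are mean % signal inhibition, N=3 per formulation except one N=1.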

PMNL [2] = test: Inhibition of Superoxide radical scavenging activity in water at 5.0 mM in PMA-stimulated PMN; procedure, shortened: as §1
PMNL [3] = test: Inhibition of Superoxide radical scavenging activity in water at 0.1 mM in PMA-stimulated PMN; procedure, shortened: as §1
PMNL [4] = test: Inhibition of Superoxide radical scavenging activity in water at 1.0 mM in PMA-stimulated PMN; procedure, shortened: as §1
PMNL [5] = test: Inhibition of Superoxide radical scavenging activity in water at 3.0 mM in PMA-stimulated PMN; procedure, shortened: as §1

SMILES	inhibition at 100 µM (PMNL [1]) [%]	inhibition at 5000 µM (PMNL [2]) [%]	inhibition at 100 µM (PMNL [3]) [%]	inhibition at 1000 µM (PMNL [4]) [%]	inhibition at 3000 µM (PMNL [5]) [%]
CC1=CC(OP(=O)(O)O)CC(C)(C)C1/C=C/C(C)=C/C=C/C(C)=C/C=C/C=C(C)/C=C/C=C(C)/C=C/C1=C(C)CC(OP(=O)(O)O)CC1(C)C (stereo not given) [LUTEIN DIPHOSPHATE SODIUM SALT]	18	91	0	9.3	72.3
CC1=CC(OC(=O)CCC(=O)O)CC(C)(C)C1/C=C/C(C)=C/C=C/C(C)=C/C=C/C=C(C)/C=C/C=C(C)/C=C/C1=C(C)CC(OC(=O)CCC(=O)O)CC1(C)C (stereo not given) [LUTEIN DISUCCINATE SODIUM SALT]	5	74.7	0	13	61.7

From ChEMBL document CHEMBL1138115, “The synthesis and aqueous superoxide anion scavenging of water-dispersible lutein esters” (2006)
